Screening data deposited in PubChem BioAssay by Broad Institute.
dFosB act: activators of delta FosB homodimer, primary screen, biochemical, fluorescence polarization, TAMRA-CDK5 oligo, single point; activation, % at 25 µM; purified delta FosB; percent of positive-control signal above neutral wells; AID 493131, 2011; Protein FosB (Mus musculus), P13346; hit rate 0.99% among 340,000;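 active = mean activation above about 17%, with every replicate also reaching it, limit read from the data, passing the limit was not always enough; inconclusive = only one of the two conditions met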
Target sequence (P13346 whole entry, looked up): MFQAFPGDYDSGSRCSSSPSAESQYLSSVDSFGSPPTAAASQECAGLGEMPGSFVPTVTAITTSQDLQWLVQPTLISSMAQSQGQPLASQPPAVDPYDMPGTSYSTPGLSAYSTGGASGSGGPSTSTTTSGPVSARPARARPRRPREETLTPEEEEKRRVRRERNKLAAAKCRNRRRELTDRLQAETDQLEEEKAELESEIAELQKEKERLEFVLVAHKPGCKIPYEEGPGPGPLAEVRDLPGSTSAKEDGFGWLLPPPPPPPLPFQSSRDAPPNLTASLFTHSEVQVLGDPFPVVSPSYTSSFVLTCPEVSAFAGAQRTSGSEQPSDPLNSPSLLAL
CAL PDZ FP-1: untagged CAL PDZ binding inhibitors, primary screen, biochemical, fluorescence polarization, HTS; Golgi-associated PDZ and coiled-coil motif-containing protein (Homo sapiens), Q9HD26; purified CAL PDZ, TMR-peptide fluorescence polarization, 1 h; inhibition, % at 24.9 µM; hit rate 0.92% among 300,000;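 active = mean inhibition of at least 30% with at least half of replicates also reaching 30%; inconclusive = no clear call, values can overlap the other calls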;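 also: 0% = DMSO neutral control and 100% = excess unlabeled competitor peptide PRC23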
CAL PDZ FP-2: CAL PDZ peptide-binding inhibitors, primary screen, biochemical, fluorescence polarization, Cer-tagged CAL PDZ, HTS; inhibition, % at 20 µM; Golgi-associated PDZ and coiled-coil motif-containing protein (Homo sapiens), Q9HD26; hit rate 0.02% among 330,000; purified CAL PDZ, TMR-peptide fluorescence polarization, 1 h; AID 504414, 2011;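 active = highest replicate inhibition of at least 40%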;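 also: plate controls were DMSO neutral control wells for no effect and unlabeled competitor peptide control wells for full effect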
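Test system: purified CerCALP PDZ construct; Compound dosing: one concentration, 20 µM compound; Also added: TMR-labelled reporter peptide T*-PRC34 bound in PDZ groove; Read-out: inhibition from polarization loss; Controls: unlabelled peptide and DMSO controls; Signal: FP readout, S and P plane fluorescence; Incubation: 1 h at RT.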
SR-BI HDL uptake: inhibitors of SR-BI mediated HDL lipid uptake, primary screen, ldlA[mSR-BI] cells, fluorescence, single point; Scavenger receptor class B member 1 (Mus musculus), Q61009; inhibition, % at 12.5 µM; ldlA[mSR-BI] CHO cells, DiI-HDL uptake fluorescence, 3 h; hit rate 0.96% among 320,000;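 active = mean replicate inhibition of at least 70% and a set share of replicates each scoring 70 or more; inconclusive = meets just one of the two criteria; inactive = fails both criteria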;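 also: 0% = median of neutral control wells and 100% = median of positive control wells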
SR-BI DiI-HDL act: activators of SR-BI mediated DiI-HDL uptake, primary screen, ldlA[mSR-BI] CHO cells, DiI fluorescence | hit rate 0.096% among 320,000 | 3 h; 100 = double the neutral-control signal | activation, % at 12.5 µM;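 active = mean replicate activation of at least 60% and every replicate at or above 60%; inconclusive = mean or all-replicate condition met, but not both; inactive = mean below 60% and not all replicates reaching 60%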;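 also: 0% = median plate neutral-control signal and 100% = twice that signal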
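Test system: SR-BI-overexpressing, LDLR-lacking CHO cells. Measured by: DiI fluorescence, bottom read. Medium: Ham's F12 with 0.5% BSA, HEPES 25 mM, pH 7.4. Timing: 3 h uptake period with compound, 37 °C.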
DiI quench: counter-screen for SR-BI lipid transfer inhibitors: DiI fluorescence quenchers. cell-free DiI-HDL fluorescence quenching, 30 min. AC50, µM (series often up to 35 µM), inactives show at the highest dose activity change, negative = quenching. shares compounds with SR-BI HDL uptake. hit rate 20% among 470;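 active = quenching, a falling signal, with AC50 below a set limit tied to the top valid dose, actives reach about 32 µM in these data; inconclusive = no clear call, values can overlap the other calls; inactive = rising signal, and the rest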
Numbers without * were called inactive; ? = inconclusive; nt = not tested or not shown. In the library only some 2.8% were active in any assay of this set; here they are far more common.

SMILES	dFosB act	CAL PDZ FP-1	CAL PDZ FP-2	SR-BI HDL uptake	SR-BI DiI-HDL act	DiI quench
CC(=O)c1cccc(NC(=O)c2ccccc2-c2ccccc2C(=O)O)c1	0	-2	0	nt	nt	nt
C[n+]1ccc(/C=C/c2ccccc2O)c2ccccc21	-4	2	0	59	-59	nt
C=CCNC(=O)CN1C(=O)c2cccc3cccc1c23	-5	-5	nt	-2	2	nt
CCOc1ccc(NC(=O)N(Cc2ccc(C)cc2)Cc2ccccn2)cc1	-11	-7	-1	0	0	nt
O=C(Nc1cc(S(=O)(=O)N2CCOCC2)ccc1N1CCOCC1)c1ccc(Cl)nc1	-6	1	-2	nt	nt	nt
COc1ccc(CCNC(=O)CCC(=O)N2CC(C)Oc3ccc(Cl)cc32)cc1OC (stereo not drawn)	-2	nt	0	?	-71	-2%
CCOc1ccc(NC(=O)CN2CCN(CC(=O)Nc3ccc(Cl)c(C(F)(F)F)c3)CC2)cc1	-27	-1	-2	37	-37	1%
O=C(Nc1ccc(N2CCOCC2)cc1)c1cccc(S(=O)(=O)N2CCC(Cc3ccccc3)CC2)c1	1	nt	-1	93*	-93	-15%
CN(Cc1ccc(OC(F)F)cc1)C(=O)c1ccccc1Sc1ccccc1C#N	-13	nt	-2	85*	-85	-4%
O=C(NCc1ccccc1Cl)C1CCN(C(=O)c2sccc2-n2cccc2)CC1	-6	nt	0	?	-73	-1%
CSc1ccccc1OCc1cc(C(=O)N(C)Cc2c(C)n[nH]c2C)no1	-4	-3	-1	78*	-78	-4%
OC1(C#Cc2c(-c3ccsc3)oc3ccc(N4CCOCC4)cc23)CCCCC1	13	-1	1	30	-30	nt
CCOC(=O)c1c(C)n(-c2ccc(C)cc2)c2c(CC(C)=O)c(Br)c(OC)c(O)c12	5	2	0	73*	-73	0%
CC(/C=N/NC(=O)c1ccncc1)=C\c1ccccc1	-10	-1	-6	-16	16	nt
Cc1ccc(-n2c(=O)c3ccc(C(=O)NCc4ccco4)cc3n(Cc3ccccc3C#N)c2=O)cc1	8	-1	-3	-58	58	nt
CCOc1ccc(C(=O)Nc2cccc(-n3cnnn3)c2)cc1OCC	-5	-2	-2	68	-68	nt
Cc1nn(C(=O)c2c(-c3ccccc3)noc2C)c(C)c1N=Nc1cc(C(F)(F)F)cc(C(F)(F)F)c1	-1	-2	1	-2	2	nt
O=C(NNC(=O)c1ccccc1O)c1ccc(S(=O)(=O)Nc2ccccc2)cc1	-7	1	-2	113*	-113	0.4µM*
COC(=O)C(NS(=O)(=O)c1ccc(N2CCCC2=O)cc1)c1ccccc1 (stereo not drawn)	-2	-6	-1	-9	9	nt
Cc1ccc(NS(=O)(=O)c2ccc3[nH]c(=O)c(=O)[nH]c3c2)cc1Cl	-4	-6	-4	-15	15	nt
O=C(CCc1nnc2n(Cc3ccccc3)c(=O)c3ccccc3n12)NCCN1CCOCC1	-3	0	0	-21	21	nt
CCC(C)c1ccccc1N1CC(C(=O)N2CCN(S(=O)(=O)c3cccc([N+](=O)[O-])c3)CC2)CC1=O (stereo not drawn)	1	-6	-2	10	-10	-14%
CSCCC(NC(=O)COc1ccccc1)C(=O)NCC1COc2ccccc2O1 (stereo not drawn)	-8	-8	0	15	-15	nt
CCOC(=O)c1[nH]c2c(c1C)C(=O)CC(c1ccco1)C2 (stereo not drawn)	-12	nt	-1	57	-57	nt
CCN(C(=O)COn1nnc2ccc(S(=O)(=O)N(C)C)cc21)C1CCS(=O)(=O)C1 (stereo not drawn)	-3	-3	-1	21	-21	-3%
